Ends that are not written are not given here.
What was measured:
[1] = test system: A/J mice; assay: Induction of myocarditis by immunization with SERCA2a peptides, histology; type: in vivo, mouse; settings: individual peptide/CFA + PT; for Total inflammatory foci (Mean ± SEM): day 21, H&E heart sections; for Severity of lesions, Atria, Number of animals affected (%), Mild / Severity of lesions, Ventricle, Number of animals affected (%), Mild / Severity of lesions, Atria, Number of animals affected (%), Normal / Severity of lesions, Ventricle, Number of animals affected (%), Normal / Severity of lesions, Atria, Number of animals affected (%), Severe / Severity of lesions, Ventricle, Number of animals affected (%), Severe: day 21, H&E; for Severity of lesions, Atria, Number of animals affected (%), Mild / Severity of lesions, Ventricle, Number of animals affected (%), Mild: mild = 1–5 foci; for Severity of lesions, Atria, Number of animals affected (%), Normal / Severity of lesions, Ventricle, Number of animals affected (%), Normal: normal = 0 foci; for Severity of lesions, Atria, Number of animals affected (%), Severe / Severity of lesions, Ventricle, Number of animals affected (%), Severe: severe = 26 foci and above
In short: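 Mice got peptide/CFA emulsion (M. tuberculosis H37RA extract 5 mg/ml), 50–100 μg individual peptide, s.c. at inguinal and sternum sites on days 0 and 7. Pertussis toxin 100 ng/mouse i.p. on days 0 and 2. Controls: untreated, CFA+PT. Organs harvested day 21, formalin-fixed, 5 μm H&E sections ~150 μm apart. Blinded foci counts scored 0 / 1–5 / 6–25 / ≥26.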

[2] = test system: LNCs; assay: Cytokine secretion by restimulated LNCs, cytokine bead array; type: cell-based, mouse; settings: supernatants of LNCs from mice immunized with the named peptide (Fig. S2c)

Substance	Total inflammatory foci (Mean ± SEM) ([1]; SEM)	Severity of lesions, Atria, Number of animals affected (%), Mild [1]	Severity of lesions, Ventricle, Number of animals affected (%), Mild [1]	Severity of lesions, Atria, Number of animals affected (%), Normal [1]	Severity of lesions, Ventricle, Number of animals affected (%), Normal [1]	Severity of lesions, Atria, Number of animals affected (%), Severe [1]	Severity of lesions, Ventricle, Number of animals affected (%), Severe [1]	Total inflammatory foci (Mean ± SEM) [1]	Cytokine pattern of peptides inducing mild disease [2]
SERCA2a 951-970: N-terminally acetylated 20-mer peptide of SERCA2a, residues 951-970 (Ac-PLPLIFQITPLNVTQWLMVL; UniProt P16615 951-970, looked up, fragment)	40.00 ± 39.00	1 (10) %	0 (0) %	8	9	1 (10) %	1 (10) %		
SERCA2a 601-620: N-terminally acetylated 20-mer peptide of SERCA2a, residues 601-620 (Ac-PPRIEVASSVKLCRQAGIRV; UniProt P16615 601-620, looked up, fragment)		0 (0) %	0 (0) %	5	5	0 (0) %	0 (0) %	0	
SERCA2a 481-500: N-terminally acetylated 20-mer peptide of SERCA2a, residues 481-500 (Ac-KEFTLEFSRDRKSMSVYCTP; UniProt P16615 481-500, looked up, fragment)		0 (0) %	0 (0) %	5	5	0 (0) %	0 (0) %	0	
SERCA2a 171-190: N-terminally acetylated 20-mer peptide of SERCA2a, residues 171-190 (Ac-TTLRVDQSILTGESVSVIKH; UniProt P16615 171-190, looked up, fragment)	2.00 ± 0.00	1 (20) %	1 (20) %	4	4	0 (0) %	0 (0) %		
SERCA2a 311-330: N-terminally acetylated 20-mer peptide of SERCA2a, residues 311-330 (Ac-LPAVITTCLALGTRRMAKKN; UniProt P16615 311-330, looked up, fragment)		0 (0) %	0 (0) %	5	5	0 (0) %	0 (0) %	0	
SERCA2a 821-840: N-terminally acetylated 20-mer peptide of SERCA2a, residues 821-840 (Ac-RNPKEPLISGWLFFRYLAIG; UniProt P16615 821-840, looked up, fragment)		0 (0) %	0 (0) %	5	5	0 (0) %	0 (0) %	0	
SERCA2a 471-490: N-terminally acetylated 20-mer peptide of SERCA2a, residues 471-490 (Ac-CNSVIKQLMKKEFTLEFSRD; UniProt P16615 471-490, looked up, fragment)		0 (0) %	0 (0) %	5	5	0 (0) %	0 (0) %	0	
SERCA2a 31-50: N-terminally acetylated 20-mer peptide of SERCA2a, residues 31-50 (Ac-KLKERWGSNELPAEEGKTLL; UniProt P16615 31-50, looked up, fragment)	8.00 ± 0.00	0 (0) %	0 (0) %	5	4	0 (0) %	0 (0) %		produced mainly IFN-γ
SERCA2a 591-610: N-terminally acetylated 20-mer peptide of SERCA2a, residues 591-610 (Ac-TFVGCVGMLDPPRIEVASSV; UniProt P16615 591-610, looked up, fragment)		0 (0) %	0 (0) %	5	5	0 (0) %	0 (0) %	0	
SERCA2a 161-180: N-terminally acetylated 20-mer peptide of SERCA2a, residues 161-180 (Ac-ADIRLTSIKSTTLRVDQSIL; UniProt P16615 161-180, looked up, fragment)	2.50 ± 0.64		3 (30) %	6	7	0 (0) %	0 (0) %		underproduction of both IFN-γ and IL-17A

From paper PMC5760440 (Journal of immunology (Baltimore, Md. : 1950), 2017)
